Data reported in ChEMBL document CHEMBL5653631, “A Potent and Selective ULK1 Inhibitor Suppresses Autophagy and Sensitizes Cancer Cells to Nutrient Stress” (iScience, 2018).
One block for each compound: values may come before it.

Tests used:
[1] = target: Serine/threonine-protein kinase/endoribonuclease IRE1 (Homo sapiens) (UniProt O75460); assay: Inhibition of human recombinant IRE1 at 500 nM in presence of ATP by radiometric assay relative to control
[2] = target: Leukocyte tyrosine kinase receptor (Homo sapiens) (UniProt P29376); assay: Inhibition of human recombinant LTK at 500 nM in presence of ATP by radiometric assay relative to control
[3] = target: RAC-beta serine/threonine-protein kinase (Homo sapiens) (UniProt P31751); assay: Inhibition of human recombinant AKT2 at 500 nM related to control ULK1
[4] = target: Hepatocyte growth factor receptor (Homo sapiens) (UniProt P08581); assay: Inhibition of human recombinant MET at 500 nM in presence of ATP by radiometric assay relative to control
[5] = target: Aurora kinase B (Homo sapiens) (UniProt Q96GD4); assay: Inhibition of human recombinant AurB at 15 nM in presence of ATP by radiometric assay relative to control
Summary of the method: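 Part of a radiometric in vitro activity panel of 327 recombinant human kinases. Each kinase was tested in duplicate at one inhibitor concentration. Activity remaining was expressed as a percentage of the vehicle control, and percent inhibition was taken as 100 minus that value.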

[6] = target: Cyclin-dependent kinase 13 (Homo sapiens) (UniProt Q14004); assay: Inhibition of human recombinant CHED at 15 nM in presence of ATP by radiometric assay relative to control
[7] = target: T1, Ephrin type-B receptor 3 (Homo sapiens) (UniProt P54753); assay: Inhibition of human recombinant EphB3 at 15 nM in presence of ATP by radiometric assay relative to control
T1 sequence (whole entry): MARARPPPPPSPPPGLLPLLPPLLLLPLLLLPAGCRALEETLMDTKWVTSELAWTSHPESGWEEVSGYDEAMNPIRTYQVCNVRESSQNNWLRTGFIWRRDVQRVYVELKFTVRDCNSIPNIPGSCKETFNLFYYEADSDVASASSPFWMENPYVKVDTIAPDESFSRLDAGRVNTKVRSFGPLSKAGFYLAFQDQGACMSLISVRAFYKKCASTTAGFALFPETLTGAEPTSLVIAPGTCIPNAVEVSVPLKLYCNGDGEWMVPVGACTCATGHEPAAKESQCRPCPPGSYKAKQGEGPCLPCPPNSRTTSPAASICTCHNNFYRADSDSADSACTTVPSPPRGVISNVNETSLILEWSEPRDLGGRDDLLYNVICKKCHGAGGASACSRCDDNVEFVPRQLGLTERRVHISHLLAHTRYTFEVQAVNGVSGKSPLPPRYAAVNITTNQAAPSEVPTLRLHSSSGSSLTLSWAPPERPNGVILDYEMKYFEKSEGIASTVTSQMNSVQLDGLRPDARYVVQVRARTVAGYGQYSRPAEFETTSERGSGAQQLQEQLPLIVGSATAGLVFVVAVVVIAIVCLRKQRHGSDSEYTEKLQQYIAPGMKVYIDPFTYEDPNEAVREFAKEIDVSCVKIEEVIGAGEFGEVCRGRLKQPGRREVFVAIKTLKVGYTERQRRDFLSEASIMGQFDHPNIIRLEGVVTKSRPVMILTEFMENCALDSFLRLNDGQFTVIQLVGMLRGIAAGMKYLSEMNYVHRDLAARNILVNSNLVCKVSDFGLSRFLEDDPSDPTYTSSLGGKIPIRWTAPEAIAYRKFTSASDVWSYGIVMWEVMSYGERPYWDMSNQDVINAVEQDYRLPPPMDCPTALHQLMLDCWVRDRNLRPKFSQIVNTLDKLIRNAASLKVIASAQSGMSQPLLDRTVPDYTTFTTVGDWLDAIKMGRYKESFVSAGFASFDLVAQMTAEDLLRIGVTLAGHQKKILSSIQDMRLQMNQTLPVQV

[8] = target: Maternal embryonic leucine zipper kinase (Homo sapiens) (UniProt Q14680); assay: Inhibition of human recombinant MELK at 15 nM in presence of ATP by radiometric assay relative to control
[9] = target: Calcium/calmodulin-dependent protein kinase type II subunit gamma (Homo sapiens) (UniProt Q13555); assay: Inhibition of human recombinant CaMK2g at 15 nM related to control ULK1
[10] = target: Tyrosine-protein kinase Tec (Homo sapiens) (UniProt P42680); assay: Inhibition of human recombinant TEC at 15 nM in presence of ATP by radiometric assay relative to control
[11] = target: Dual specificity mitogen-activated protein kinase kinase 2 (Homo sapiens) (UniProt P36507); assay: Inhibition of human recombinant MAP2K2 at 40 nM in presence of ATP by radiometric assay relative to control
[12] = target: SRSF protein kinase 3 (Homo sapiens) (UniProt Q9UPE1); assay: Inhibition of human recombinant MSSK1 at 40 nM in presence of ATP by radiometric assay relative to control
[13] = target: Serine/threonine-protein kinase N2 (Homo sapiens) (UniProt Q16513); assay: Inhibition of human recombinant PKN2 at 40 nM in presence of ATP by radiometric assay relative to control
[14] = target: Cyclin-dependent kinase 6 (Homo sapiens) (UniProt Q00534); assay: Inhibition of human recombinant CDK6 at 40 nM related to control ULK1
Cyclin-dependent kinase 6 (Homo sapiens), sequence (Q00534 whole entry): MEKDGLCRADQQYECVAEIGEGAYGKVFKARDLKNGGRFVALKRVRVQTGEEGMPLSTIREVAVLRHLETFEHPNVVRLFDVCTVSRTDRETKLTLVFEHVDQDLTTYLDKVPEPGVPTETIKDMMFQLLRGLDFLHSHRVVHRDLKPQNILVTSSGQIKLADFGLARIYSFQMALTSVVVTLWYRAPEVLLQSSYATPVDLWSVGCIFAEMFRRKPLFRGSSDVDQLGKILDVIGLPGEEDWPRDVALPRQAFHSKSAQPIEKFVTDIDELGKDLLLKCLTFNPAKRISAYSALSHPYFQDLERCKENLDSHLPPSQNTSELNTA

Maternal embryonic leucine zipper kinase (Homo sapiens), sequence (Q14680 whole entry, looked up): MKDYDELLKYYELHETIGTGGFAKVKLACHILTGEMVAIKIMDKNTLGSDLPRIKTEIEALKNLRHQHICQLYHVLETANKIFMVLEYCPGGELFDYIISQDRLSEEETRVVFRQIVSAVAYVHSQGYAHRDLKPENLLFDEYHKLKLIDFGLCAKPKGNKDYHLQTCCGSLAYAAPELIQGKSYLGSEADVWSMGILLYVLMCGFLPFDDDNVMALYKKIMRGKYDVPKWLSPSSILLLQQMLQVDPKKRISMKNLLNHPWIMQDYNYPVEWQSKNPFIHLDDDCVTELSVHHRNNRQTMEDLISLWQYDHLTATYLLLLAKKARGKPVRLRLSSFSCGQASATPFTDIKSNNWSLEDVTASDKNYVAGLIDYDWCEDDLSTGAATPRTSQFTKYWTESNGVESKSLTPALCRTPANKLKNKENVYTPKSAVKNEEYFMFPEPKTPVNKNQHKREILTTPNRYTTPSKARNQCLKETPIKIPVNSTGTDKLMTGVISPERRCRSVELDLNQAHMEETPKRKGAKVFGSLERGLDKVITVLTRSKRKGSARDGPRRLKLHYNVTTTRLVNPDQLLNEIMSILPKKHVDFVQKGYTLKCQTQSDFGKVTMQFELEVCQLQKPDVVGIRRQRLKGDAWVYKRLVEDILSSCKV
RAC-beta serine/threonine-protein kinase (Homo sapiens), sequence (P31751 whole entry): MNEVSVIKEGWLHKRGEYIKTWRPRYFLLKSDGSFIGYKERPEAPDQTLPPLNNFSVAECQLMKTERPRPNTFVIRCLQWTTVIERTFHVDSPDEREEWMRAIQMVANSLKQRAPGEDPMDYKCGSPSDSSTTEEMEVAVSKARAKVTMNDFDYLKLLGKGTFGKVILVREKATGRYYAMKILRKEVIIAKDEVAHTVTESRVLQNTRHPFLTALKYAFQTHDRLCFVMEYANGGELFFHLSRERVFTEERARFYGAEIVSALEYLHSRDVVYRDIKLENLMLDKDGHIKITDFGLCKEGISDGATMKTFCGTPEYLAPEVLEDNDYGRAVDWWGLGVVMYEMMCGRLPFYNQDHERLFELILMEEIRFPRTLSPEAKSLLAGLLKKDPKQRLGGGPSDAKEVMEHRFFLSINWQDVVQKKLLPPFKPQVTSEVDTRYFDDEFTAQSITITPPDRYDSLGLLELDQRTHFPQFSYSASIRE
Serine/threonine-protein kinase/endoribonuclease IRE1 (Homo sapiens), sequence (O75460 19-977 limits assumed): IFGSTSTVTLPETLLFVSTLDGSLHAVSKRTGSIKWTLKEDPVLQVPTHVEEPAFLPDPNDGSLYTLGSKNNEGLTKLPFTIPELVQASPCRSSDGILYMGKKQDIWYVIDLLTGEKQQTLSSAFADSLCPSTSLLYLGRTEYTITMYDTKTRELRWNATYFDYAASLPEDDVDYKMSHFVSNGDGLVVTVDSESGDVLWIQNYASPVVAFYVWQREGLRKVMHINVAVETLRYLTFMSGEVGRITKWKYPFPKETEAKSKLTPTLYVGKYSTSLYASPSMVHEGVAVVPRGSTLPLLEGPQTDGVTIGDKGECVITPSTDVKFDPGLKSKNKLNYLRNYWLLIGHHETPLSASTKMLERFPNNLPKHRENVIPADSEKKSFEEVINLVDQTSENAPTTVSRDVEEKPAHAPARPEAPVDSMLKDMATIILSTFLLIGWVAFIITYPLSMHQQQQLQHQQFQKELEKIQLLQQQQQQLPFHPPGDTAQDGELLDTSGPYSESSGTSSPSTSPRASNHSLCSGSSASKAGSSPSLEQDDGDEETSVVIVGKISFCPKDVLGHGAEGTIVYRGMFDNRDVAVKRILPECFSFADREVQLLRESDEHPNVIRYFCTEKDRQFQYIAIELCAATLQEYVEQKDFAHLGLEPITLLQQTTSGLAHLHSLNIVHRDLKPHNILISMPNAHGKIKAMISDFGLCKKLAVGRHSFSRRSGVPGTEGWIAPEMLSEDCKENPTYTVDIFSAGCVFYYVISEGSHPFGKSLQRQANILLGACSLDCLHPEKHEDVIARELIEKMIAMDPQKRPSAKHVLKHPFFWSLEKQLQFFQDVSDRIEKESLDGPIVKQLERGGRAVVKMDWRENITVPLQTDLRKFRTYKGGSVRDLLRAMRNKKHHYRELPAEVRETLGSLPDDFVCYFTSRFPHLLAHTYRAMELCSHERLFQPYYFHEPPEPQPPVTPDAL
SRSF protein kinase 3 (Homo sapiens), sequence (Q9UPE1 whole entry): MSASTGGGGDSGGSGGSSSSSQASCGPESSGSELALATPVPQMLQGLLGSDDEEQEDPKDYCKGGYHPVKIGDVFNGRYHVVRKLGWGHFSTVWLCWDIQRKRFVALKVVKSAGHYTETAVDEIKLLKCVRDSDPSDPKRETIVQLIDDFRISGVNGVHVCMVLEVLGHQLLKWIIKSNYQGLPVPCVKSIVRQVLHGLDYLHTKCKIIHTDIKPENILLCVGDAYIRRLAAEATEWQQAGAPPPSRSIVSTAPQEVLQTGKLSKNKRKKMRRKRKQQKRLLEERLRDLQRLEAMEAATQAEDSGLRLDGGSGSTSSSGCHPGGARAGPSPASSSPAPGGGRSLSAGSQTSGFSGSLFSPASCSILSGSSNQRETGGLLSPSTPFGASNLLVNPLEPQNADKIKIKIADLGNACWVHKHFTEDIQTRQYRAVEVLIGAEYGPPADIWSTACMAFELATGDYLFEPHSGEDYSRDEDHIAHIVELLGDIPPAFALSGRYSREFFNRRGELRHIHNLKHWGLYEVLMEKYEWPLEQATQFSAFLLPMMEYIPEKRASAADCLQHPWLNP
Aurora kinase B (Homo sapiens), sequence (Q96GD4 whole entry): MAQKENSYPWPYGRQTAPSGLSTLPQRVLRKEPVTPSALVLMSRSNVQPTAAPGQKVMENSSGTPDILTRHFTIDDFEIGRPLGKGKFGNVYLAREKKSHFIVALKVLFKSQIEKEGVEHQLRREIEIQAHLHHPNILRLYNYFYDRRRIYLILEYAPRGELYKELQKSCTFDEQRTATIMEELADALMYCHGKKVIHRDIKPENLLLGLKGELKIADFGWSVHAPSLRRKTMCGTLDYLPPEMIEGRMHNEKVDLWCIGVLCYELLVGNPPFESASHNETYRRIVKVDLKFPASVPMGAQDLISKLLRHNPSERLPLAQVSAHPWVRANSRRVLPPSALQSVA
Calcium/calmodulin-dependent protein kinase type II subunit gamma (Homo sapiens), sequence (Q13555 whole entry): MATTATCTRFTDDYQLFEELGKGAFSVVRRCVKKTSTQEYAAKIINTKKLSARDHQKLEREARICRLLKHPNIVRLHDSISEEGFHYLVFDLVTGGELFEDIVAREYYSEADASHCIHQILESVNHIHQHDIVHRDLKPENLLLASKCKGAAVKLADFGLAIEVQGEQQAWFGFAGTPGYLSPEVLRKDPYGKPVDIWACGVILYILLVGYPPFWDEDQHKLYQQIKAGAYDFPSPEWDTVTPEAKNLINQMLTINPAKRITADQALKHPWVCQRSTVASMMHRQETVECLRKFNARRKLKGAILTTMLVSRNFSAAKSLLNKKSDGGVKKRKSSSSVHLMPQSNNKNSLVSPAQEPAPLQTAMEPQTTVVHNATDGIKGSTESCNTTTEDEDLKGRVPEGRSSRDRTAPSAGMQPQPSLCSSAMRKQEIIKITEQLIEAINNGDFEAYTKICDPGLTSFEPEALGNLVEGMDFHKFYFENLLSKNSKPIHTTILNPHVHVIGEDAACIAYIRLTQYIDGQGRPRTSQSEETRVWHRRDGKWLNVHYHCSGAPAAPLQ
Tyrosine-protein kinase Tec (Homo sapiens), sequence (P42680 whole entry, looked up): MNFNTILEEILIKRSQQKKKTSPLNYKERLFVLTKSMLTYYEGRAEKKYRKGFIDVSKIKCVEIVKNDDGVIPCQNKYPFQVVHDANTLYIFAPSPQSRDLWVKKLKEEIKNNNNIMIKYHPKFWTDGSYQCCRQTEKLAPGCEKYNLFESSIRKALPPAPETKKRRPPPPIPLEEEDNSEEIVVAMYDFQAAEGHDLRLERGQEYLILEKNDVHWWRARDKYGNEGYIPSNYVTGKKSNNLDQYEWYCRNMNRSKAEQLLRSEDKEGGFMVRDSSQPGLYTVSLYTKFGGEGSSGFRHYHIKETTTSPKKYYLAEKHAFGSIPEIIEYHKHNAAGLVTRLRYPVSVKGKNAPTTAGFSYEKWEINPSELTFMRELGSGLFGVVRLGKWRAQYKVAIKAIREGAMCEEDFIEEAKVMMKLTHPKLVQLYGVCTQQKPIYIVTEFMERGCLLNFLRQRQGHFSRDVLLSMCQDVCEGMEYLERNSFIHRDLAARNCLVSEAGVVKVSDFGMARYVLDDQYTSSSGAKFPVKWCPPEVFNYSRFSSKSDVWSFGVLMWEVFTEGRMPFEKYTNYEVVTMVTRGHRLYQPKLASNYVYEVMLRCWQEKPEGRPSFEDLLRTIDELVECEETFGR
Dual specificity mitogen-activated protein kinase kinase 2 (Homo sapiens), sequence (P36507 whole entry): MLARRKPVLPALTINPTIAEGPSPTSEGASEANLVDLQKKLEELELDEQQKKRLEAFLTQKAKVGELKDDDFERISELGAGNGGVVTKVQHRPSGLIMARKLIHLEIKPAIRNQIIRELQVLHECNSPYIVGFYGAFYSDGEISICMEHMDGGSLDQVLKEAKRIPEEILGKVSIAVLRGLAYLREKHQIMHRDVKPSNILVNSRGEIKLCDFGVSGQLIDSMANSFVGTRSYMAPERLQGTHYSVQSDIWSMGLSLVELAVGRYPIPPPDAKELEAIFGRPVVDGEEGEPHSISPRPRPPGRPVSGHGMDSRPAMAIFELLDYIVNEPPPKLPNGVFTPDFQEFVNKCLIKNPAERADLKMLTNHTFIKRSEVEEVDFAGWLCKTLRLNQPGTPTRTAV

inhibition [1]: 0% | inhibition [2]: 3% | fold change (FC) [3]: 0.09 | inhibition [4]: 32%
Compound: CNC(=O)c1ccccc1Oc1nc(Nc2cc(OC)c(OC)c(OC)c2)ncc1Br

inhibition [5]: 18% | inhibition [6]: 0% | inhibition [7]: 0% | inhibition [8]: 67% | fold change (FC) [9]: 0.25 | inhibition [10]: 0%
Compound: CC(C)[C@H](NC(=O)c1cc(-c2cnn3cc(-c4ccc(OCCN5CCCCC5)cc4)cnc23)cs1)C(F)(F)F

inhibition [11]: 0% | inhibition [12]: 13% | inhibition [13]: 0% | fold change (FC) [14]: 0.04
Compound: O=C(N[C@@H](C1CC1)C(F)(F)F)c1cc(-c2cnn3cc(-c4ccc(F)cc4)cnc23)cs1
